Results published in the RNAGym collection of RNA variant scans (doi:10.1126/science.aae0568).
This sample holds only a part of the variants without activity.

B1: tRNA (parent)
chain: GUUCCGUUGGCGUAAUGGUAACGCGUCUCCCUCCUAAGGAGAAGACUGCGGGUUCGAGUCCCGUACGGAACG

Variants of: B1
Experiment: yeast fitness relative to wild type (ratio to wild type); higher = fitter; tRNA-Arg(CCU), competitive growth, 37 C, YPD
Outline: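 For this measurement, the tRNA-Arg(CCU) gene was varied by chemical synthesis at a 3% per-site mutation rate across 69 sites, and each variant was placed at the native genomic locus in Saccharomyces cerevisiae. The pooled strains went through a 24-hour competition in YPD at 37°C in six parallel replicates, with amplicons from start and end populations read by 100-nucleotide paired-end sequencing. Darwinian fitness relative to wild type followed from the change in each genotype's frequency. Genotypes needed ≥ 100 starting reads, and estimates < 0.5 were set to 0.5.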

Variant	yeast fitness
A40G U54A	0.551
G41A A45U G56C	0.546
G39C G48C G52C	≤ 0.5
A40C G41C G67C	≤ 0.5
A40G G52A U54G C61U	≤ 0.5
A40C G50C	0.644
A40C C46U G52C	≤ 0.5
A40C A65U C66A	0.562
A40U G68C	0.741
A40U C55U G68A	≤ 0.5
A40G G67C	0.956
A40G G67A	0.754
A40C C49G C60G	0.532
A40C G44C C55G	≤ 0.5
A40C C55U C60G C62A	0.546
A40C C61A C66A	≤ 0.5
G39C C62A U64A	≤ 0.5
G41A A57C C62A	≤ 0.5
G39C G51A	0.739
G39C A43G G44C A45U C49G	0.563
A40G A45G U53A	≤ 0.5
A40G C55U A65C	0.525
A40G G50C A57C G58C	0.636
A40G C49U A65C	0.941

Variant	yeast fitness
A40G A42C	0.757
A40G A42U	0.71
A40C U53C	0.828
A40C U53A	0.599
A40G C62U A69C	0.725
G39C U54G A65G	≤ 0.5
G41A G67A	0.663
A40U G48A	0.826
A40C C46G G51C A57C A65U A70C	0.555
G39U C66U	0.854
A40C A42C G56A G67A	≤ 0.5
G39C A43G G48C C49A G50A	≤ 0.5
A40G G44A G63C	≤ 0.5
A40G G51C	0.664
A40G A57C C62U	≤ 0.5
A40G A45C C49G G67C A69U	≤ 0.5
A40G U47A	0.848
A40G U47C	0.788
A40G U47G	0.595
G39C U53A C62A G68C	≤ 0.5
G41A C46U C49A	≤ 0.5
G41A A42C G50C A70G	0.621
G41A G51A C60G A65G	≤ 0.5
A40G C61G U64C	≤ 0.5

Variant	yeast fitness
A40C C60U C61U	≤ 0.5
A40U C55U A65C	≤ 0.5
A40U A43C G68A	0.605
G39C G50A U59C	≤ 0.5
G39C A43U G58C	0.57
G39C G50A U64A	≤ 0.5
A40U G44A C61A	0.511
G41A A43C C66U	0.517
G41A C49A	0.663
G41A C49G	0.655
G41A C49U	0.921
A40G C46A C61U	0.782
A40U G58A	0.92
A40G C46A G68C	0.633
A40G G58A A70C	0.593
A40G G58A A70U	0.61
G41A C61G C66U	≤ 0.5
G41A U53C	0.626
G39C A65G A70U	≤ 0.5
A40C G58C	0.922
G41A C60G A70G	0.542
A40C A70C	0.94
A40C A70G	0.979
G39C G44C G52C G56A	≤ 0.5

Variant	yeast fitness
G41A C66G	0.625
G41A C49U C60G A65G	0.635
A40C U47A	0.636
A40U A42U A65C	0.747
G41A A43U	0.788
G41A A43C	0.843
G41A A69C	0.801
G41A A69U	0.914
A40C C61A A65U	0.625
A40G C46A G67A	0.563
G41A G48A	0.944
G39C G52C	0.635
A40C A43U C61A	0.611
A40U U54A A70U	0.548
A40C A45G U59A	0.573
A40C A57U C60G C66G	≤ 0.5
A40U U47C C66A	0.611
A40U C46U	1.08
A40C A45C A70U	≤ 0.5
A40U A42C A45U U47C A65G	≤ 0.5
G39C A57C	≤ 0.5
G41A C49A G50C G68C	≤ 0.5
A40G C66A	0.694
A40G C62G	0.719

Variant	yeast fitness
A40U A43C A69U	0.851
G39C G44C G50A	0.566
G41A G50A	0.807
A40G G51C U59A C61A A69U	≤ 0.5
G39C C60A	0.587
G39C C60G	0.619
G39C C60U	0.656
A40U U59C	0.913
A40U U59G	0.815
G39C C46G	0.875
A40C A69C	0.765
A40C A69U	0.843
A40C A45G	1
A40C A45U	0.98
A40G A45G G52A	≤ 0.5
A40G A69C	0.861
G39C C46U C62U C66G	≤ 0.5
G39C C46U C49U G56A G68C	0.54
A40C A45C C62U	≤ 0.5
G39U G52A	0.779
A40G G48A C66U	0.769
G39C G44C G56C	≤ 0.5
A40G A43G G44C C66U	≤ 0.5
G41A A57U	0.759

Variant	yeast fitness
G41A A57G	0.828
A40C C46A C61G A69G	≤ 0.5
A40C G56C C66G	≤ 0.5
G41A G51A A70C	0.542
A40U A69C	0.851
A40U A69U	1.04
A40U C61A	0.76
A40U A42C G67A	0.534
A40G G41A	0.825
A40U G67C	0.755
A40G G50A C61G	0.584
G41A C60G C62A A65G	≤ 0.5
A40U A43G C60G	≤ 0.5
G39C C60G A70U	0.524
A40G A57U C60U A70G	0.624
G41A G63C C66A	≤ 0.5
A40G A57G	0.969
A40C A42G G56C	0.588
A40C A57G A70C	0.55
G41A A65U	0.722
G41A A65G	0.934
A40G U47A C66G	0.705
A40U A45U G63A	0.689
A40G G52A U53A C66U	≤ 0.5

Variant	yeast fitness
G39C G44C C46U	0.588
A40U U47A G58A	≤ 0.5
A40U U47A G58C	0.579
A40G C46A C62U	0.734
A40C G63A	0.815
G41A A42U U59G	≤ 0.5
G41A	1
G41C	0.967
A40U A42U C49G G51A C66A G68C	≤ 0.5
A40U U47C	0.869
A40C A43U	0.986
A40C A43G	0.741
A40C G52C	0.685
G39C G67C	0.742
G41A C49G A65G	0.546
G41A U64C	1.07
A40U A57C G67A A69U	≤ 0.5
G39C C46A A69C	0.53
G41A C60G A65G G68A	≤ 0.5
G39C G50C	0.575
G39C G50A	0.752
A40U G48C G63A	0.602
G41A U53A C61A G68C	0.584
